Measured values from different studies.
Lines come from different studies, so protocols differ.
Target: Calcium/calmodulin-dependent protein kinase type II subunit gamma (CAMK2G, Homo sapiens, UniProt Q13555)

COc1cc(-c2cc(-c3ccc(N4CCNCC4)cc3)cnc2C)cc(OC)c1OC — inhibition (enzyme activity, inhibitor; 0.1 µM): 1%
C[C@@H]1CCN(C(=O)CC#N)C[C@@H]1N(C)c1ncnc2[nH]ccc12 — remaining signal (cell-free assay; 0.5 µM): 127%
O=C1CCc2cc(Nc3cc(OC4CCOCC4)c([N+](=O)[O-])cc3Cl)ccc2N1 — remaining binding (cell-free assay, competition with immobilised ligand; 1 µM): 100%
CC/C(=N\NC(=O)NCc1cccc(O)c1)c1ccc(O)c(C)c1O — inhibition (enzyme activity, inhibitor; 0.1 µM): -5.1%
CN([C@@H]1CCc2c(CC(=O)O)c3cc(S(C)(=O)=O)ccc3n2C1)S(=O)(=O)c1ccc(F)cc1 — remaining binding (cell-free assay, competition with immobilised ligand; 1 µM): 100%
Cc1ccc(NC(=O)c2ccc(C)c(C(F)(F)F)c2)cc1C#Cc1nn(C2CCC(O)CC2)c2ncnc(N)c12 (centres unmarked) — remaining signal (cell-free assay; 10 µM): 90%
CS(=O)(=O)c1cc(C2(NC(=O)c3cncc4c3cnn4-c3ccc(F)cc3)CC2)ccn1 — remaining binding (cell-free assay, competition with immobilised ligand; 1 µM): 72%
Cc1ccc(C(=O)NCc2ccsc2)cc1C#Cc1cn(C(C)C)c2ncnc(N)c12 — activity vs control (enzyme activity, inhibitor; 1 µM): 101%
Cc1cc(NC(=O)c2cccc3cc(-c4cccc5[nH]nc(N)c45)ccc23)ccc1F — activity vs control (enzyme activity, inhibitor; 0.1 µM): 106%
Cc1cnc(NC2CCOCC2)nc1-n1cnc(C(=O)NC(CN)c2cc(F)cc(Cl)c2)c1 (centres unmarked) — remaining activity (enzyme activity, inhibitor, radiometric; 1 µM): 88%
CNC(=O)Nc1ccc2c(c1)CC[C@@]21OC(=O)N(CC(=O)N(Cc2ccc(F)cc2)[C@@H](C)C(F)(F)F)C1=O — remaining binding (cell-free assay, competition with immobilised ligand; 1 µM): 76%
CC(C)(O)[C@H]1CC[C@H](Nc2ccc3ncc(-c4cccc(C(F)(F)F)c4)n3n2)CC1 — remaining activity (enzyme activity, inhibitor; 1 µM): 95.1%
CC(C)(C)c1nc(-c2cccc(NS(=O)(=O)c3c(F)cccc3F)c2F)c(-c2ccnc(N)n2)s1 — remaining activity (enzyme activity, inhibitor, radiometric; 1 µM): 102%
CNC(=O)c1cc(Oc2ccc(NC(=O)Nc3ccc(Cl)c(C(F)(F)F)c3)cc2)ccn1 — inhibition (cell-free assay; 0.3 µM): 51%
O=C(NC[C@@H]1[C@H]2CN(C(=O)OCc3cc(C(F)(F)F)cc(C(F)(F)F)c3)C[C@@H]12)c1ccc2[nH]nnc2c1 — remaining binding (cell-free assay, competition with immobilised ligand; 1 µM): 85%
C#Cc1cccc(Nc2ncnc3cc(OCCOC)c(OCCOC)cc23)c1 — remaining signal (cell-free assay; 0.5 µM): 115%
Cc1ccc(C(=O)Nc2ccc(CN3CCN(C)CC3)c(C(F)(F)F)c2)cc1C#Cc1cnc2cccnn12 — remaining signal (cell-free assay; 23.5 nM): 98%
O=C(Nc1cnn(-c2csc(C(=O)NC3COC3)c2)c1)Nc1ccccc1Cl — remaining activity (enzyme activity, inhibitor; 5 µM): 96.4%
Cc1nc(Cc2cccc(C(F)(F)F)c2)sc1-c1ccc(C(N)=O)nc1 — remaining binding (cell-free assay, competition with immobilised ligand; 1 µM): 93%
CN1CC(Oc2cnc(C#N)cc2-c2ccn3nc(NC(=O)C4CC4)cc3c2)C1 — inhibition (enzyme activity, inhibitor; 1 µM): 10%
